# H69AR growth 86K = blocks growth of human H69AR lung tumor cells; H69AR lung tumor viability, ATP luminescence, 72 h; hits give low values; viability, % at 10 µM; 6% of 85,000 active;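 active = viability at or below 40%; inactive = viability above 40%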;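 also: multidrug resistant small cell line overexpressing MRP-1 efflux transporter; 100% = mean luminescence of untreated control wells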
# Phagocyt inh = inhibitors of macrophage phagocytosis. inhibition, % at 5 µM. AID 1029. 0.07% of 110,000 active. J774A.1 macrophage IgG-bead phagocytosis, imaging;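 active = inhibition above the mean of the plate negative controls plus 5 SD, cut at about 13% in these data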;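 also: phagocytic index as fraction of beads internalized from green versus red external bead signal; plate controls were DMSO negative control for no effect and cytochalasin-D positive control for full effect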
# HUVEC inhibit = blocks proliferation of human endothelial cells | HUVEC proliferation, CellTiter-Glo luminescence, 72 h; hits give low values | viability, % at 10 µM (by protocol) | 1.1% of 86,000 active | AID 648;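 active = viability at or below 30%; inactive = viability above 30%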;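 also: 100% = median luminescence of DMSO-only cell control wells on each plate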
# Fibroblast inh = blocks proliferation of human lung fibroblasts | LL 47 human lung fibroblast viability, ATP luminescence; hits give low values | viability, % at 10 µM | 1.1% of 85,000 active | AID 719;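 active = viability at or below 50% in the single dose screen; inactive = viability above 50%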;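 also: compound exposure lasted 72 h before the ATP readout; 100% = median luminescence of untreated cell-only wells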
#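 Material: Human LL 47 lung fibroblast cells | Input: 1,150 cells/well | Buffer or medium: IMEM plus 15% FBS | Compound dosing: 0.1% DMSO in all compound wells | Times: Overnight cell rest, 72 h compound treatment at 37 °C | Signal: CellTiter-Glo luminescence measuring cellular ATP | Measure: % viability versus median cells-only luminescence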
# PTEN del growth = PTEN-deleted cell growth suppression | HCT116 PTEN-null viability, CellTiter-Glo, 60 h; hits give low values | viability, % at 10 µM | 1.2% of 140,000 active;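 active = viability at or below a set limit, 4 SD under the median of all tested compounds, cut at about 3.7% in these data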;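 also: PTEN knockout HCT116 line with beta catenin targeted HCT116 as companion control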
# bCat KO growth = beta-catenin-lacking colon tumor cell growth suppression; HCT116 beta-catenin knockout viability, CellTiter-Glo, 60 h; hits give low values; viability, % at 10 µM; 1.5% of 140,000 active;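 active = viability at or under a set limit, the compound median less 4 SD, cut at about 6% in these data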;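 also: 0% = Hyamine 1622 control at 20 µM and 100% = untreated cell control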
# * hit, by the source's call; . = no result given. The entries come from a sample that favours hits as a whole.
SMILES,H69AR growth 86K,Phagocyt inh,HUVEC inhibit,Fibroblast inh,PTEN del growth,bCat KO growth
COc1ccc(NC(=O)NCCCN2CCN(c3cc(C)ccc3C)CC2)cc1,61,0,73,90,1.4*,1.4*
Cc1ccc(NC(=O)COc2ccccc2C(=O)Nc2ccccc2)cc1Cl,.,-6,.,.,88,93
CCOC(=O)Cn1c(=O)c2c(nc(N3CCOCC3)n2C)n(C)c1=O,68,0,105,99,95,93
COc1ccc(-c2noc(CCC(=O)NCCCN3CCC(C)CC3)n2)cc1,97,-1,99,100,110,99
Cc1cc(Nc2cccc([N+](=O)[O-])c2)n2c(nc3ccccc32)c1C#N,.,-1,.,.,4,3.4*
COc1ccc(-c2nnc(SCC#N)o2)cc1,93,0,102,104,107,107
COc1ccc(-c2cc(-c3ccccc3O)[nH]n2)cc1,13*,-1,71,77,47,43
CCOc1ccc(-n2c(N)c(-c3nc4ccccc4n3C)c3nc4ccccc4nc32)cc1,.,-1,.,.,47,54
O=C(Nc1nc(-c2ccccn2)cs1)c1ccc(Br)s1,13*,0,24*,27*,13,7
COc1ccc(CCNC(=O)c2ccc(-c3ccc([N+](=O)[O-])cc3)o2)cc1OC,.,0,.,.,83,79
O=C(OCC(=O)N1CCN(C(=O)c2ccco2)CC1)C1=COCCO1,111,-1,91,100,110,101
CCSCCc1nnc(NC(=O)Nc2cccc(C(F)(F)F)c2)s1,.,6,.,.,3.7*,4.5*
CCCCOc1ccc(-c2c(C#N)c(N)nc(SCC(N)=O)c2C#N)cc1,35*,-1,67,.,9,26
CCC(=O)OCCNc1cc(SCCC(=O)OC)c2nonc2c1[N+](=O)[O-],.,0,.,.,67,67
CCCc1cc(=O)oc2c(C)c3occ(C)c3cc12,96,-2,86,102,76,72
COc1cc(C(=O)NCCC(=O)NC2CCCCCCC2)cc(OC)c1OC,82,-2,93,99,92,89
Cc1ccc(C)c(C(=O)COc2ccc(C)nc2[N+](=O)[O-])c1,.,2,.,.,95,96
c1ccc(-c2nnc3sc(-c4csc5c4CCCC5)nn23)cc1,31*,0,76,100,60,62
O=C1C2C3C=CC(CO)(O3)C2C(=O)N1c1ccccc1-c1ccccc1 (centres undefined),3.9*,-1,78,8.3*,107,93
CC(=O)NC(Cc1c[nH]c2ccccc12)C(=O)OCC(=O)Nc1cc(C)on1 (centres undefined),82,-1,102,95,81,82
O=C(Nc1ccc(Cl)c([N+](=O)[O-])c1)C(Sc1ccccc1)c1ccccc1 (centres undefined),.,-8,.,.,3.2*,3.6*
Cc1nn(-c2ccccc2)c2c1C1(C(=O)N3c4c(cccc41)C(C)CC3(C)C)C(C#N)=C(N)O2 (centres undefined),39*,0,77,100,77,81
CS(=O)(=O)n1nc(-c2ccc(Cl)cc2)nc1SCc1ccccc1,102,0,72,102,103,93
C=CCNS(=O)(=O)c1nc(C)c(Cl)c(C)c1C#N,71,27*,99,.,96,81
Cc1cc(C)c2c(=O)n(CC(=O)N3CCC(Cc4ccccc4)CC3)sc2n1,4.8*,-1,90,65,9,1.4*
SMILES,H69AR growth 86K,Phagocyt inh,HUVEC inhibit,Fibroblast inh,PTEN del growth,bCat KO growth
CCCNC(=O)c1c(NC(=O)C2COc3ccccc3O2)sc2c1CCCC2 (centres undefined),29*,.,40,13*,21,38
Cc1ccccc1OCC(O)CN1CCN(CCN2C(=O)c3cccc4cccc(c34)C2=O)CC1 (centres undefined),.,-9,.,.,31,41
CCOC(=O)c1sc(NC(=O)CSc2n[nH]c(-c3ccncc3)n2)c(C#N)c1C,19*,1,47,98,107,98
CCN1C/C(=C/c2ccc(N3CCOCC3)cc2)C(=O)/C(=C/c2ccc(N3CCOCC3)cc2)C1,.,-8,.,.,1.9*,2.2*
c1ccc(-c2nnc(CN3CCCc4ccccc43)o2)cc1,95,-1,96,96,90,80
C#CCNc1nc(C)nc2c1nnn2Cc1ccccc1F,95,.,108,.,106,99
C=CCNc1ncnc2c1ncn2C1OC(CO)C(O)C1O (centres undefined),31*,.,41,40*,13,10
Cc1ccc(C)c(OCCOCCN2CC(C)OC(C)C2)c1C (centres undefined),83,0,91,102,80,76
CCn1c2c(c(=N)c3c1CCC3)CCC2,.,.,.,.,79,70
Cc1ccccc1NS(=O)(=O)c1ccc(N2CCCC2=O)cc1,26*,.,63,49*,28,18
COC(=O)C1CCN(c2cc(=O)n(-c3ccc(OC)cc3)c(=O)[nH]2)CC1,93,-2,85,95,108,92
O=S(=O)(c1ccc(F)cc1)N1CCN(c2ccccc2)CC1,77,1,90,96,90,84
CC(=O)C1=C(C)OC(N)=C(C#N)C1c1cc2cccc(C)c2nc1Cl (centres undefined),.,.,.,.,94,102
Cn1ncc(N=Cc2ccccc2)c1C(=O)Nc1cccc(Cl)c1,38*,0,61,78,62,59
CCN(CC)C(=O)Sc1cccc2cccnc12,89,-1,104,105,91,104
COc1ccc(Cn2c(-c3ccc(Br)cc3)c[n+]3ccccc23)cc1,.,3,.,.,19,18
CCCc1[nH]nc2c1C(c1cn[nH]c1-c1ccc(F)cc1)C(C#N)=C(N)O2 (centres undefined),32*,2,74,75,61,69
O=C(N/N=C/c1cccs1)C1COc2ccccc2O1 (centres undefined),24*,2,69,95,79,81
CC(NC(=O)c1ccc(F)cc1)c1nc2ccccc2n1Cc1ccccc1F (centres undefined),38*,-4,88,93,79,85
CCNC(=S)NNC(=O)c1cc(C2CC2)nc2ccccc12,.,.,.,.,87,92
CCN(CC)c1ccc(C(=O)Nc2cccc(F)c2)cc1,25*,-2,47,77,27,17
Cc1ccc(C)c(N2CCN(C(=O)CCCOc3cc(=O)n(C)c4ccccc34)CC2)c1,2.8*,-1,65,95,26,29
O=c1c(Cl)c(Cl)cnn1Cc1ccccc1Cl,.,-4,.,.,1.9*,1.7*
CCOc1ccc(-c2nc(N)ncc2-c2ccccc2)c(O)c1,28*,0,114,93,82,87
COc1ccc2c(c1)CCc1c(C(=O)N3CCOCC3)noc1-2,87,0,100,103,81,80
COc1ccc(-c2cc(C(=O)Nc3sc4c(c3C#N)CCCC4)c3ccccc3n2)cc1,.,-8,.,.,83,91
Cc1ccc(NC(=O)CSCC#N)cc1Cl,.,-4,.,.,90,100

# Assay outcomes: PubChem, several laboratories
